Measurements from ChEMBL document CHEMBL3421570, “Combinatorial Libraries As a Tool for the Discovery of Novel, Broad-Spectrum Antibacterial Agents Targeting the ESKAPE Pathogens” (J Med Chem, 2015).
≈ marks a conversion by molar mass, not a printed value. Calls of active or inactive are those of the source. The calls are words filed in the database; no cut-off is given here.

How the values were obtained:
[1] = Induction of hemolysis in human RBC at 10 uM incubated for 15 mins; assay type: cell-based, Erythrocyte; details: red blood cells, read-out: Activity
How it was run: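 Human RBCs from whole blood, resuspended 20% v/v in HA buffer (NaCl, CaCl2), compound 10 μM, 15 min at 37°C. Centrifuged 5,500 g for 1 min, supernatant OD543 read. Percent hemolysis against DMF vehicle (0%) and 1.0% Triton X-100 (100%); triplicate.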

Enterococcus faecium [2] = experiment: Antibiofilm activity against Enterococcus faecium incubated for 24 hrs followed by biofilm resuspension in PBS and measured after 24 hrs; assay type: functional
How it was run: (§1)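 Biofilms grown 24 h in 96-well plates from overnight cultures standardized to OD600 0.5 in fresh medium (human serum only for S. aureus; TSB for Gram-positives, LB for Gram-negatives). Medium then replaced with fresh medium containing a concentration range above and below MIC, 37°C overnight. After 24 h biofilm resuspended in PBS, serially diluted, plated in duplicate, CFU counted after 24 h at 37°C. Activity relative to untreated; three technical replicates; MBEC50 reported.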

Staphylococcus aureus [3] = experiment: Bactericidal activity against methicillin-resistant Staphylococcus aureus assessed as cell survival recovery at MIC measured after drug wash out after 120 mins by time kill assay; assay type: functional
How it was run: (§2)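 MRSA from stationary phase was regrown 3 h in TSB and seeded at OD600 0.5. […] After 120 min, cells were centrifuged and washed, serially diluted and plated for CFU. Percent recovery is relative to no-drug controls.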

[4] = Selectivity index, ratio of IC50 for human A549 cells to MIC for Staphylococcus aureus
Staphylococcus aureus [5] = experiment: Ratio of MIC for Staphylococcus aureus measured after 8 cycle passage to MIC for wild type Staphylococcus aureus; assay type: functional
Enterobacter cloacae [6] = experiment: Ratio of MIC for Enterobacter cloacae measured after 8 cycle passage to MIC for wild type Enterobacter cloacae; assay type: functional
[7] = Selectivity index, ratio of IC50 for human A549 cells to MIC for Enterobacter cloacae
Staphylococcus aureus [8] = experiment: Induction of spontaneous mutation in Staphylococcus aureus at 2 to 10 MIC; assay type: functional, organism-based
[9] = Cytotoxicity against human A549 cells assessed as cell viability recovery at 45 uM after 48 hrs by MTT assay; assay type: cell-based; details: read-out: Activity
How it was run: (§3)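 A549 cells grown in F-12K with L-glutamine, 10% FBS, 1% penicillin-streptomycin, seeded at 1.0 × 10^5 ml−1, allowed to adhere 24 h (37°C, 5% CO2), then exposed to compound in 45% w/v (2-hydroxypropyl)-β-cyclodextrin vehicle for 48 h. MTT 4 h, formazan solubilized in DMSO, absorbance 540 nm. Percent recovery versus vehicle-only; IC50 derived; at least three independent experiments.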

Acinetobacter baumannii [10] = experiment: Antimicrobial activity against Acinetobacter baumannii assessed as inhibition of microbial growth after 24 hrs; assay type: functional
How it was run: (§4)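 Broth microdilution against multidrug-resistant clinical ESKAPE isolates. Overnight cultures (TSB for Gram-positives, LB for Gram-negatives) diluted 1:1000 in fresh medium, compound in DMF (≤2.0% DMF) added at decreasing concentrations, 37°C.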

Pseudomonas aeruginosa [11] = experiment: Antimicrobial activity against Pseudomonas aeruginosa assessed as inhibition of microbial growth after 24 hrs; assay type: functional; how it was run: as §4
Staphylococcus aureus [12] = experiment: Effect on bacterial density of methicillin-resistant Staphylococcus aureus at MIC measured over 2 hrs period by time kill assay; assay type: functional, organism-based
Staphylococcus aureus [13] = experiment: Bactericidal activity against methicillin-resistant Staphylococcus aureus at MIC measured after drug wash out after 120 mins by time kill assay; assay type: functional; how it was run: as §2
Enterococcus faecium [14] = experiment: Antimicrobial activity against Enterococcus faecium assessed as inhibition of microbial growth at 45 uM after 24 hrs; assay type: functional, organism-based
How it was run: (§5)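 Broth microdilution single-concentration read: overnight cultures diluted 1:1000, compound in DMF (≤2.0%) added, 37°C for 24 h, growth inhibition scored visually by lack of turbidity; triplicate. Gram-positives grown in TSB, Gram-negatives in LB.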

Staphylococcus aureus [15] = experiment: Antimicrobial activity against Staphylococcus aureus USA300 strain FPR3757 infected in mouse model of lethal peritonitis assessed as mouse survival at 2 uM, im dosed 1 hr post infection and measured after 5 days post infection; assay type: functional, organism-based
How it was run: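 Mice, six per group, infected i.p. with 1 × 10^8 CFU ml−1 S. aureus USA300 FPR3757 in PBS with 5% mucin. Compound given i.m. at 2 μM 1 h later; vehicle 45% w/v (2-hydroxypropyl)-β-cyclodextrin in water i.v.; vancomycin i.v. as control. Monitored twice daily for 5 days, pre-moribund animals euthanized. Survival compared by log-rank test.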

Pseudomonas aeruginosa [16] = experiment: Antibiofilm activity against Pseudomonas aeruginosa incubated for 24 hrs followed by biofilm resuspension in PBS and measured after 24 hrs; assay type: functional; how it was run: as §1
[17] = Selectivity index, ratio of IC50 for human A549 cells to MIC for Enterococcus faecium
Enterobacter cloacae [18] = experiment: Bactericidal activity against Enterobacter cloacae after 24 hrs; assay type: functional
Enterobacter cloacae [19] = experiment: Antimicrobial activity against Enterobacter cloacae assessed as inhibition of microbial growth after 24 hrs; assay type: functional; how it was run: as §4
Acinetobacter baumannii [20] = experiment: Antibiofilm activity against Acinetobacter baumannii incubated for 24 hrs followed by biofilm resuspension in PBS and measured after 24 hrs; assay type: functional; how it was run: as §1
Staphylococcus aureus [21] = experiment: Bactericidal activity against Staphylococcus aureus after 24 hrs; assay type: functional
Klebsiella pneumoniae [22] = experiment: Antibiofilm activity against Klebsiella pneumoniae incubated for 24 hrs followed by biofilm resuspension in PBS and measured after 24 hrs; assay type: functional; how it was run: as §1
Klebsiella pneumoniae [23] = experiment: Induction of spontaneous mutation in Klebsiella pneumoniae at 2 to 10 MIC; assay type: functional, organism-based
[24] = Selectivity index, ratio of IC50 for human A549 cells to MIC for Klebsiella pneumoniae
Staphylococcus aureus [25] = experiment: Antimicrobial activity against Staphylococcus aureus assessed as inhibition of microbial growth at 45 uM after 24 hrs; assay type: functional, organism-based; how it was run: as §5
Acinetobacter baumannii [26] = experiment: Antimicrobial activity against Acinetobacter baumannii assessed as inhibition of microbial growth at 45 uM after 24 hrs; assay type: functional, organism-based; how it was run: as §5
A549 = experiment: Cytotoxicity against human A549 cells after 48 hrs by MTT assay; assay type: cell-based; details: A549, 48 h; how it was run: as §3
Enterobacter cloacae [27] = experiment: Antibiofilm activity against Enterobacter cloacae incubated for 24 hrs followed by biofilm resuspension in PBS and measured after 24 hrs; assay type: functional; how it was run: as §1
Pseudomonas aeruginosa [28] = experiment: Antimicrobial activity against Pseudomonas aeruginosa assessed as inhibition of microbial growth at 45 uM after 24 hrs; assay type: functional, organism-based; how it was run: as §5
Staphylococcus aureus [29] = experiment: Antibiofilm activity against Staphylococcus aureus incubated for 24 hrs followed by biofilm resuspension in PBS and measured after 24 hrs; assay type: functional; how it was run: as §1
Klebsiella pneumoniae [30] = experiment: Bactericidal activity against Klebsiella pneumoniae after 24 hrs; assay type: functional
[31] = Selectivity index, ratio of IC50 for human A549 cells to MIC for Acinetobacter baumannii
[32] = Selectivity index, ratio of IC50 for human A549 cells to MIC for Pseudomonas aeruginosa
Staphylococcus aureus [33] = experiment: Antimicrobial activity against Staphylococcus aureus assessed as inhibition of microbial growth after 24 hrs; assay type: functional; how it was run: as §4
Enterococcus faecium [34] = experiment: Bactericidal activity against Enterococcus faecium after 24 hrs; assay type: functional
Acinetobacter baumannii [35] = experiment: Induction of spontaneous mutation in Acinetobacter baumannii at 2 to 10 MIC; assay type: functional, organism-based
Enterococcus faecium [36] = experiment: Antimicrobial activity against Enterococcus faecium assessed as inhibition of microbial growth after 24 hrs; assay type: functional; how it was run: as §4
Klebsiella pneumoniae [37] = experiment: Ratio of MIC for Klebsiella pneumoniae measured after 8 cycle passage to MIC for wild type Klebsiella pneumoniae; assay type: functional
Klebsiella pneumoniae [38] = experiment: Antimicrobial activity against Klebsiella pneumoniae assessed as inhibition of microbial growth after 24 hrs; assay type: functional; how it was run: as §4
Enterobacter cloacae [39] = experiment: Antimicrobial activity against Enterobacter cloacae isolate 1446 assessed as inhibition of microbial growth in presence of 100 uM efflux pump inhibitor reserpine after 24 hrs; assay type: functional, organism-based
Acinetobacter baumannii [40] = experiment: Ratio of MIC for Acinetobacter baumannii measured after 8 cycle passage to MIC for wild type Acinetobacter baumannii; assay type: functional
Klebsiella pneumoniae [41] = experiment: Antimicrobial activity against Klebsiella pneumoniae assessed as inhibition of microbial growth at 45 uM after 24 hrs; assay type: functional, organism-based; how it was run: as §5
Enterococcus faecium [42] = experiment: Induction of spontaneous mutation in Enterococcus faecium at 2 to 10 MIC; assay type: functional, organism-based
Pseudomonas aeruginosa [43] = experiment: Bactericidal activity against Pseudomonas aeruginosa after 24 hrs; assay type: functional
Enterobacter cloacae [44] = experiment: Induction of spontaneous mutation in Enterobacter cloacae at 2 to 10 MIC; assay type: functional, organism-based
Enterobacter cloacae [45] = experiment: Antimicrobial activity against Enterobacter cloacae assessed as inhibition of microbial growth at 45 uM after 24 hrs; assay type: functional, organism-based; how it was run: as §5
Acinetobacter baumannii [46] = experiment: Bactericidal activity against Acinetobacter baumannii after 24 hrs; assay type: functional
Pseudomonas aeruginosa [47] = experiment: Induction of spontaneous mutation in Pseudomonas aeruginosa at 2 to 10 MIC; assay type: functional, organism-based; details: 2 to 10 x MIC
[48] = Cytotoxicity against human A549 cells assessed as cell viability recovery up to 225 uM after 48 hrs by MTT assay; assay type: cell-based; details: read-out: Activity; how it was run: as §3
Staphylococcus aureus [49] = experiment: Effect on bacterial density of methicillin-resistant Staphylococcus aureus at 200 uM measured over 2 hrs period by time kill assay; assay type: functional, organism-based
Staphylococcus aureus [50] = experiment: Bactericidal activity against methicillin-resistant Staphylococcus aureus assessed as cell survival recovery at 200 uM measured after drug wash out after 120 mins by time kill assay; assay type: functional; details: 2 h; how it was run: as §2

## CCCCCCCN1C(=N)N(CCCC[C@H]2CNC(=N)N2CCc2cccc(C(F)(F)F)c2)C[C@@H]1CC1CCCCC1
[1]
  hemolysis at 0.25 h, 10 µM: 0.34%
Enterococcus faecium [2]
  MBEC50: 26 µM
Staphylococcus aureus [3]
  Survival: 0.2%
[4]
  Selectivity Index: 43
Staphylococcus aureus [5]
  Ratio: 4
Enterobacter cloacae [6]
  Ratio: <=8
[7]
  Selectivity Index: 43
Staphylococcus aureus [8]
  Activity: inactive
[9]
  viability at 48 h, 45 µM: > 60%
Acinetobacter baumannii [10]
  MIC: 1.5 µM
Pseudomonas aeruginosa [11]
  MIC: 1.5 µM
Staphylococcus aureus [12]
  Activity: inactive
Staphylococcus aureus [13]
  fold change (FC): 2.5
Enterococcus faecium [14]
  growth inhibition (GI): Active
Staphylococcus aureus [15]
  Activity: Active
Pseudomonas aeruginosa [16]
  MBEC50: 46 µM
[17]
  Selectivity Index: 43
Enterobacter cloacae [18]
  MBC90: 6.4 µM (≈ 3.78 µg/mL)
Enterobacter cloacae [19]
  MIC: 1.5 µM
Acinetobacter baumannii [20]
  MBEC50: 13 µM
Staphylococcus aureus [21]
  MBC90: 3.3 µM (≈ 1.95 µg/mL)
Klebsiella pneumoniae [22]
  MBEC50: 4.8 µM
Klebsiella pneumoniae [23]
  Activity: inactive
[24]
  Selectivity Index: 43
Staphylococcus aureus [25]
  growth inhibition (GI): Active
Acinetobacter baumannii [26]
  growth inhibition (GI): Active
A549
  IC50: 66 µM
Enterobacter cloacae [27]
  MBEC50: 15 µM
Pseudomonas aeruginosa [28]
  growth inhibition (GI): Active
Staphylococcus aureus [29]
  MBEC50: 4.4 µM
Klebsiella pneumoniae [30]
  MBC90: 2.2 µM (≈ 1.3 µg/mL)
[31]
  Selectivity Index: 43
[32]
  Selectivity Index: 43
Staphylococcus aureus [33]
  MIC: 1.5 µM
Enterococcus faecium [34]
  MBC90: 3.3 µM (≈ 1.95 µg/mL)
Acinetobacter baumannii [35]
  Activity: inactive
Enterococcus faecium [36]
  MIC: 1.5 µM
Klebsiella pneumoniae [37]
  Ratio: <=8
Klebsiella pneumoniae [38]
  MIC: 1.5 µM
Enterobacter cloacae [39]
  growth inhibition (GI): Active
Acinetobacter baumannii [40]
  Ratio: <=8
Klebsiella pneumoniae [41]
  growth inhibition (GI): Active
Enterococcus faecium [42]
  Activity: inactive
Pseudomonas aeruginosa [43]
  MBC90: 14 µM (≈ 8.27 µg/mL)
Enterobacter cloacae [44]
  Activity: inactive
Enterobacter cloacae [45]
  growth inhibition (GI): Active
Acinetobacter baumannii [46]
  MBC90: 3.2 µM (≈ 1.89 µg/mL)
Pseudomonas aeruginosa [47]
  Activity: inactive
[48]
  viability at 48 h: ≥ 33%

## C[C@H]1c2cccc(O)c2C(=O)C2=C(O)[C@]3(O)C(=O)C(C(N)=O)=C(O)[C@@H](N(C)C)[C@@H]3[C@@H](O)[C@@H]21 [DOXYCYCLINE]
Staphylococcus aureus [49]
  Activity: inactive
Staphylococcus aureus [50]
  survival at 200 µM: 92%
